Source: PubChem (several laboratories)
A selection: hits, their analogues and other compounds. The true share with any hit is near 6.7%.
GRIN3A LBD mod: modulates the human NR3A ligand-binding domain. NR3A LBD differential scanning fluorimetry, Tm shift; 0% = protein alone, 100% = glycine-bound protein. Tm shift relative to glycine control, % at 25 µM. 340,000 compounds, 2.5% hits;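 active means melting temperature shift of at least 10% of the positive control shift, at one fixed dose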
CSC inhib: blocks cancer stem cells | cancer stem cell-like cells viability, luminescence | inhibition, % at 7.5 µM | 300,000 compounds, 1.1% hits | AID 2717; in the data active means inhibition above about 75%; tested in HMLE shEcad cells
T cruzi inh: T. cruzi replication inhibition; T. cruzi beta-gal in NIH3T3, luminescence, 90 h; inhibition, % (concentration not given with the values); 300,000 compounds, 1.4% hits; AID 1885;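 active means mean inhibition across valid replicates above about 55%, limit read from the data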;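 further: signal also drops with host cell toxicity which is not excluded here; 0% = plate median of DMSO wells and 100% = zero luminescence signal; higher percent means less beta-gal luminescence so fewer parasites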
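System: NIH/3T3 fibroblasts plus reporter T. cruzi. Medium: DMEM plus 2% FBS. Probe or stimulus: 5000 reporter trypomastigotes per well. Compound: single 50 nL compound addition per well in DMSO. Incubation: co-culture of at least 90 h after 3 h attachment. Detection: GalScreen β-gal luminescence, detergent lysis, 60 min. Evaluation: parasite load inhibition, %.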
CHOP inhibitor: inhibitors of CHOP induction in ER stress response; CHO-K1 CHOP-promoter luciferase, tunicamycin-induced, 15-18 h; inhibition, % at 10 µM; 220,000 compounds, 3.8% hits; AID 2732;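 active means compounds that reduced the stress-induced luciferase reporter signal by more than about 70% of percent inhibition, limit read from the data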;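 further: 0% = tunicamycin plus vehicle and 100% = wells without tunicamycin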
PREPL inhibitor: inhibitors of human prolyl oligopeptidase-like enzyme PREPL. Q4J6C6. recombinant PREPL, fluorescence polarization activity-based probe. inhibition, % at 5.96 µM. 320,000 compounds, 0.68% hits; in the data active means inhibition above about 43%;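 further: 0% = enzyme with DMSO and 100% = wells lacking enzyme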
Target sequence (Q4J6C6 whole entry, looked up): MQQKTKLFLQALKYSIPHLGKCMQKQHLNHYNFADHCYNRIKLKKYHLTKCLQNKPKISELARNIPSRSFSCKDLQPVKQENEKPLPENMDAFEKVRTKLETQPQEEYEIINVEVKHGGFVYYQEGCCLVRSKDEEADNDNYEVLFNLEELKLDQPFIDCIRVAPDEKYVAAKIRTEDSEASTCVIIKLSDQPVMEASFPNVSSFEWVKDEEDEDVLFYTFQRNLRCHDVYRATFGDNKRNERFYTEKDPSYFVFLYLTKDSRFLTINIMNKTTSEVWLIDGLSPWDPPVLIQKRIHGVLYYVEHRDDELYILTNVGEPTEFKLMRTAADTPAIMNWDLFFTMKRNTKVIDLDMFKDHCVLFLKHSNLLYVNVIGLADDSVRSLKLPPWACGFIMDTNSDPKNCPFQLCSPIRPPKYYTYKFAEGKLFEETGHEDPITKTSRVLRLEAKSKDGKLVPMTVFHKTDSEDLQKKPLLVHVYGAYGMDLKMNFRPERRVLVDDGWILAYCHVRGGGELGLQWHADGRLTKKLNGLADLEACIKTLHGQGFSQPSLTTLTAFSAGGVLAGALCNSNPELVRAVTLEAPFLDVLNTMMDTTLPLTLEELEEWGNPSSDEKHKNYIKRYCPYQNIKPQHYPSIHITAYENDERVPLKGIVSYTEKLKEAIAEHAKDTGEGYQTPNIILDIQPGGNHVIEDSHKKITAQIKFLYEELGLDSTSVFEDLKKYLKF
Beta apoptosis: beta cell apoptosis inhibition | 300,000 compounds, 0.8% hits | INS-1E cytokine-induced death, ATP luminescence, 48 h; percent of positive-control rescue, neutral wells zero | protection from apoptosis, % (no concentration beside the values);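 active means Every replicate reaches about 75%, or at least half do and their mean reaches it too, limit read from the data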;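 further: 0% = cytokine-treated negative control wells and 100% = positive control rescue; higher means more ATP so stronger rescue from cytokine killing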
Numbers without * were called inactive.

How did O=C(NC(=S)N1CCCCC1CO)c1cc(Br)ccc1Cl (centres undefined) do in these assays?
GRIN3A LBD mod: -4

What do the screens show for `Cc1ccccc1C(=O)NC(=S)Nc1sc2c(c1C#N)CCC(C)C2` (centres undefined)?
GRIN3A LBD mod: 14*; CSC inhib: -4; T cruzi inh: 18; CHOP inhibitor: 26; PREPL inhibitor: 13; Beta apoptosis: 4

How did COc1ccc2nc(N/C(N)=N/C(=S)Nc3cccc(C)c3)nc(C)c2c1 do in these assays?
GRIN3A LBD mod: 4; CSC inhib: 29; T cruzi inh: 49; CHOP inhibitor: 15; PREPL inhibitor: 10; Beta apoptosis: -6

Results for c1csc(C(c2nnnn2C2CCCCC2)N2CCCC3(CCCCC3)C2)c1 (centres undefined) ?
GRIN3A LBD mod: 2; CSC inhib: 1; T cruzi inh: 45; CHOP inhibitor: 82*; PREPL inhibitor: 18; Beta apoptosis: -8

What do the screens show for `O=c1c2c(nc3cc(-c4ccc(Cl)cc4)[nH]n13)CCS2`?
GRIN3A LBD mod: 4; CSC inhib: -19; T cruzi inh: -7; CHOP inhibitor: 25; PREPL inhibitor: 11; Beta apoptosis: 1

What do the screens show for `COc1ccc(/C=C2\CCC/C(=C\c3ccc(OC)c(OC)c3OC)C2=O)c(OC)c1OC`?
GRIN3A LBD mod: 0; T cruzi inh: 3

What do the screens show for `Cc1ccc(NC(=S)NCC23C=CC(O2)C2C(=O)N(c4ccc(C)cc4)C(=O)C23)cc1` (centres undefined)?
GRIN3A LBD mod: 1; CSC inhib: -8; T cruzi inh: -5; CHOP inhibitor: 19; PREPL inhibitor: -8; Beta apoptosis: -13

What do the screens show for `O=C(CSc1nnc(CCCN2C(=O)c3cccc4cccc(c34)C2=O)n1-c1ccccc1)NCCCO`?
GRIN3A LBD mod: 13*; CSC inhib: -9; T cruzi inh: 1; CHOP inhibitor: 0; PREPL inhibitor: 15; Beta apoptosis: -5

What do the screens show for `C=C(C)COc1ccc(-c2nc(N)ncc2-c2ccc(OC)c(OC)c2)c(O)c1`?
GRIN3A LBD mod: 1; CSC inhib: 2; T cruzi inh: 46; Beta apoptosis: -11

Results for CC(C)(C)C(=O)Nc1cc2nn(-c3ccccc3)nc2cc1Cl ?
GRIN3A LBD mod: 1; CHOP inhibitor: 80*

How did CCNC(=S)NNC(=O)c1cc(-c2cccc(OC)c2)nc2ccccc12 do in these assays?
GRIN3A LBD mod: -1; CSC inhib: 5; T cruzi inh: 7; CHOP inhibitor: -42; PREPL inhibitor: 14; Beta apoptosis: 12

Results for CCCCCCSc1cc(-c2nc3ccc(Cl)cn3c2NCCCC)ccc1OC ?
GRIN3A LBD mod: -10; CSC inhib: 34; T cruzi inh: 37; PREPL inhibitor: -4; Beta apoptosis: 38

Results for O=C(Nc1ccc(N2C(=O)C3C4C=CC(C4)C3C2=O)cc1)Nc1nnc(C(F)(F)F)s1 (centres undefined) ?
GRIN3A LBD mod: 20*; CSC inhib: 15; T cruzi inh: 2; CHOP inhibitor: 61; PREPL inhibitor: -3; Beta apoptosis: -2

Results for COc1ccc(N2C(=O)CC(Sc3n[nH]c(-c4ccccc4)n3)C2=O)cc1 (centres undefined) ?
GRIN3A LBD mod: 5; CSC inhib: -8; T cruzi inh: -1; CHOP inhibitor: -25; PREPL inhibitor: -5; Beta apoptosis: -7

How did COC(=O)CSc1ncnc2c1cnn2Cc1ccccc1 do in these assays?
GRIN3A LBD mod: 2; CSC inhib: -18; T cruzi inh: 5; CHOP inhibitor: -7; PREPL inhibitor: -6; Beta apoptosis: -12

What do the screens show for `Cc1ccc(C2CC(c3cccs3)=NN2C(=O)CSc2nc(=O)n3ccc(C)cc3n2)cc1` (centres undefined)?
CSC inhib: 6; T cruzi inh: 60*; PREPL inhibitor: 11; Beta apoptosis: -1

Results for Cc1c(Cc2ccccc2)c(=O)oc2cc(O)cc(O)c12 ?
GRIN3A LBD mod: -3; CSC inhib: inconclusive; T cruzi inh: 12; CHOP inhibitor: 8; PREPL inhibitor: 4; Beta apoptosis: -4

What do the screens show for `C[C@H](CO)N1C[C@H](C)[C@@H](CN(C)S(=O)(=O)c2cn(C)cn2)Oc2ccc(NC(=O)Cc3ccccc3)cc2C1=O`?
GRIN3A LBD mod: 1; CSC inhib: -9; PREPL inhibitor: 13; Beta apoptosis: -5

How did COc1ccc(N(C(=O)c2snc(C(N)=O)c2N)C(C(=O)NC2CCCC2)c2cccs2)cc1OC (centres undefined) do in these assays?
GRIN3A LBD mod: -2; CSC inhib: -10; T cruzi inh: 8; PREPL inhibitor: -1; Beta apoptosis: -2

What do the screens show for `Nc1nc(CN2CCN(c3ccccc3)CC2)nc(N2CCCc3ccccc32)n1`?
GRIN3A LBD mod: 1; T cruzi inh: -26; CHOP inhibitor: 16; PREPL inhibitor: 8; Beta apoptosis: -3

Results for COc1cccc(NC(=O)C/C(C)=N/NC(=O)c2ccccc2Cl)c1 ?
GRIN3A LBD mod: 1; CSC inhib: 20; T cruzi inh: -3; CHOP inhibitor: 11; PREPL inhibitor: 11; Beta apoptosis: -1

What do the screens show for `Cc1nc2c(Br)cc(Br)cc2cc1O`?
GRIN3A LBD mod: 24*; CSC inhib: -15; T cruzi inh: 2; CHOP inhibitor: 81*; PREPL inhibitor: 4; Beta apoptosis: 0

Results for Cc1cc(C)c(S(=O)(=O)Nc2ccc(O)cc2)c(C)c1 ?
GRIN3A LBD mod: 3; CSC inhib: -2; T cruzi inh: -1; CHOP inhibitor: 39; PREPL inhibitor: -3; Beta apoptosis: -3

What do the screens show for `CC(=O)N1CCN(c2ccc(NC(=O)c3ccc(C)cc3)cc2)CC1`?
GRIN3A LBD mod: -2; T cruzi inh: 4; CHOP inhibitor: 0; PREPL inhibitor: 21; Beta apoptosis: -1

Results for COc1cc2c(cc1NC(=O)/C=C/c1ccccc1)oc1ccccc12 ?
GRIN3A LBD mod: 20*; CSC inhib: 73; T cruzi inh: 28; CHOP inhibitor: -22; PREPL inhibitor: 14; Beta apoptosis: 9

What do the screens show for `O=C(Nc1ccc(-c2csc(Nc3ccccc3)n2)cc1)c1cc([N+](=O)[O-])cc(C(F)(F)F)c1`?
GRIN3A LBD mod: 24*; CSC inhib: 0; T cruzi inh: 48; CHOP inhibitor: 12; PREPL inhibitor: 3; Beta apoptosis: 14

Results for COc1cc(NS(=O)(=O)c2cc(C(=O)NCCc3ccccn3)ccc2OC)cc(OC)c1 ?
GRIN3A LBD mod: 11*; CSC inhib: -10; PREPL inhibitor: 1; Beta apoptosis: -8

Results for Cc1ccccc1-c1cc(=O)c2ccccc2o1 ?
GRIN3A LBD mod: -3; CSC inhib: 38; PREPL inhibitor: -29; Beta apoptosis: -6

How did Cc1cc(NS(=O)(=O)c2ccc(NC(=O)c3cnc(Cl)c(Cl)c3)cc2)nc(C)n1 do in these assays?
GRIN3A LBD mod: -3; CSC inhib: -4; PREPL inhibitor: 10; Beta apoptosis: -5

How did Cc1cc(NS(=O)(=O)c2ccc(NC(=O)c3oc4ccccc4c3C)cc2)no1 do in these assays?
GRIN3A LBD mod: 14*; CSC inhib: -13; T cruzi inh: 3; CHOP inhibitor: 13; PREPL inhibitor: 13; Beta apoptosis: 1

Results for N#CC12CCCCC1CC1CCCCC1(C#N)N2Cc1ccccn1 (centres undefined) ?
GRIN3A LBD mod: 10*; CSC inhib: 1; T cruzi inh: -34; CHOP inhibitor: -6; PREPL inhibitor: 12; Beta apoptosis: -5
